# Assay outcomes deposited in PubChem BioAssay by Sanford-Burnham Center for Chemical Genomics.
# FLuc inhib CS: Photinus pyralis luciferase inhibition counter-screen. P08659. ATPLite firefly luciferase biochemical luminescence, 10 min. inhibition, % at 10 µM. 200,000 compounds, 1.5% hits. AID 1006;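 active = inhibition above about 50% when tested at 10 µM, limit read from the data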
# Target sequence (P08659 whole entry, looked up): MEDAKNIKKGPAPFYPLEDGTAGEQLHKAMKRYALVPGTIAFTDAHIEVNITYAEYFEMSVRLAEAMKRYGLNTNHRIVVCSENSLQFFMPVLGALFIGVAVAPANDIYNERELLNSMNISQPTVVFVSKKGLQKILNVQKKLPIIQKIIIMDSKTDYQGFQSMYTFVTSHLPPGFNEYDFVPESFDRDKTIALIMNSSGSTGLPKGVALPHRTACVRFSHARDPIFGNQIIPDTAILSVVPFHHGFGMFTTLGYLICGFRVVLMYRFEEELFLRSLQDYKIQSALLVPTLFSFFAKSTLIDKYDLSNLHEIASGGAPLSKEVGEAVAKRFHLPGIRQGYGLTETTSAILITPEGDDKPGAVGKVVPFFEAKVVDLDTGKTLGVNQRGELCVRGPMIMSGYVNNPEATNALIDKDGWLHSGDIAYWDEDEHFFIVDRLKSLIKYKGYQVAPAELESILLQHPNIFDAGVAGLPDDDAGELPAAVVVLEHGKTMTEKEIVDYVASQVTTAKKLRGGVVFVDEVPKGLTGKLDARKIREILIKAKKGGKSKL
# iPSC survival up: hiPSC single-cell survival enhancement; ATPlite luminescence; 100% = ROCK inhibitor wells, 0% = DMSO; survival enhancement, % at 20 µM; 360,000 compounds, 0.044% hits; in the data active = survival enhancement above about 18%;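 also: cells exposed to compounds for 16 hours before the ATP read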
# C8 TRAIL sens: sensitizes caspase-8 expressing cells to TRAIL | inhibition (viability loss, TRAIL sensitization), % at 10 µM | NB7+C8 cells + TRAIL, ATPlite viability luminescence | 360,000 compounds, 1% hits;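 active = compounds causing at least 50% loss of cell viability in the single-dose screen, relative to plate controls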
# beta cell repl: inducers of beta-cell replication in MIN6 cells; 330,000 compounds, 0.29% hits; MIN6 cells proliferation, ATPlite luminescence, 48 h; cells starved in 0.2% serum; 100% = growth in 10% serum; AID 2380; proliferation, % at 10 µM;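 active = compounds whose signal lies at least 3.5 SD above the mean of all wells on their plate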;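 also: 0% = DMSO-treated cells in low-serum medium and 100% = 10% serum control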
# PPC-1+TRAIL kill: PPC-1 cancer cell killing with TRAIL present; PPC-1 cells + TRAIL, ATPLite viability luminescence; cell killing (% activity), % at 4 µM or 5 µM; 220,000 compounds, 0.41% hits;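 active = cell killing above 50% in the first pass at 4 µM, then a duplicate retest at 5 µM averaging 50% or more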;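 also: plate controls were cells with TRAIL plus DMSO for no effect and medium-only wells lacking cells for full effect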
# FLuc stim CS: firefly luciferase counter-screen for stimulation assays | 200,000 tested, under 10 active | ATPlite luciferase biochemical, luminescence, 10 min; 0 = ATP-free wells, 1 = DMSO control | activation factor at 10 µM | P08659;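 active = luciferase activation factor, scaled between plate controls, of at least 2 with compound at 10 µM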
#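 Assay system – cell-free luciferase reagent · Medium – PBS-based ATP solution · Dosing – test compounds dosed from 2 mM stocks in 100% DMSO · Timing – 10 min, room temperature · Technique – light output (luminescence) · Measure – luminescence gain marking luciferase activators · Controls – No-ATP low control, compound-free enzyme-plus-ATP high control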
# An asterisk follows results filed as active; nt = not tested or not shown. In the library only some 1.8% were active in any assay of this set; here they are far more common.
SMILES,FLuc inhib CS,iPSC survival up,C8 TRAIL sens,beta cell repl,PPC-1+TRAIL kill,FLuc stim CS
N#CC1(c2ccc(NC(=O)c3ccccc3)cc2)CCCC1,60.7*,-3.1,53.6*,nt,34.3,0.4
CCn1nnc2cc(C(=O)NCCc3ccccc3F)ccc21,nt,0.4,14.1,-3.5,nt,nt
Cc1cc(=O)n2[nH]c(-c3ccc(F)cc3)nc2n1,65.9*,-1.3,50.5*,-2.2,37.1,0.3
c1cn2cc(-c3ccc4c(c3)OCO4)nc2s1,78.0*,-2.3,43.5,-4.5,45.9,0.2
COc1ccc(C(=O)N=c2sc3ccccc3n2C)cc1,69.1*,-0.3,42.3,-2.0,41.4,0.3
COc1ccc(C(=O)O/N=C(\N)c2ccc(Br)cc2)cc1,nt,-0.3,69.9*,-1.8,nt,nt
O=C(Oc1ccc(/C=N/NC(=O)c2ccccn2)cc1)c1ccc(Br)cc1,nt,-0.3,18.1,-2.5,nt,nt
O=C(Nc1ccccc1)c1ccc2ccccc2n1,52.5*,-0.7,27.2,-2.0,30.6,0.5
CCCC[n+]1ccn(C2=C([O-])c3ccccc3C(=O)/C2=N\S(=O)(=O)c2ccc(Br)cc2)c1,1.5,-0.8,55.9*,-4.4,24.8,1
CCC1CCCCN1Cc1nc(Cc2ccccc2Cl)no1 (centres undefined),nt,0.3,85.2*,-0.2,0.4,nt
COc1cccc(/C=N/Nc2ccnc(=O)[nH]2)c1O,nt,0.0,47.9*,-0.8,nt,nt
O=C(Nc1ccc2c(c1)OCO2)Nc1cnccn1,7.5,2.0,9.0,-2.5,13.4,0.9
COc1cc(NC(=O)c2ccno2)cc(C(=O)Nc2cccc(C(F)(F)F)c2)c1,nt,-2.1,-5.9,-6.1,6.8,nt
N#C/C(=C\c1cccs1)C(=O)Nc1nccs1,74.7*,2.0,6.5,-3.2,21.2,0.3
O=C(Nc1ccc(F)cc1)c1nsc(Cl)c1Cl,28.9,2.9,11.2,-2.4,8.2,0.7
CO[C@H]1CN(C)C(=O)c2ccc(NC(=O)NC(C)C)cc2OC[C@H](C)NC[C@H]1C,nt,nt,-4.5,nt,nt,nt
COc1ccccc1NC(=O)C1CC(C)OC1=O (centres undefined),nt,-0.9,-2.4,0.2,nt,nt
O=C1c2ccccc2C(=O)c2c1oc(C(F)(F)F)c2C(=O)c1ccccc1,2.8,-1.4,96.1*,-4.0,20.1,1
CC(=O)Nc1ccc(N=Nc2c(C)[nH]n(C(N)=S)c2=O)cc1,28.6,-0.9,0.4,-2.2,-2.7,0.7
N/C(=N\OC(=O)Cc1ccccc1)c1cccc(Br)c1,10.3,0.1,-2.2,-2.5,17.6,0.9
COc1nc(-c2ccc(C)cc2)ccc1-c1noc(-c2ccco2)n1,-5.3,-1.7,4.4,-1.1,3.3,1.1
N#Cc1ccc(NC(=O)Nc2ccc(Cl)cc2)cc1,3.9,1.1,57.8*,-3.8,-0.2,1
Cc1ccc(NC(=O)COC(=O)c2ccco2)cc1C,nt,0.6,-13.8,3.6,nt,nt
Cc1ccc(NC(=O)Nc2ccccc2C(N)=O)cc1,nt,-0.8,-25.2,2.0,9.3,nt
CN(C)c1ccc(NC(=S)c2ccccn2)cc1,94.9*,-5.4,85.0*,nt,69.2*,0.1
SMILES,FLuc inhib CS,iPSC survival up,C8 TRAIL sens,beta cell repl,PPC-1+TRAIL kill,FLuc stim CS
Cc1ccc(OCC(=O)Nc2ccccc2C(N)=O)cc1,nt,-0.6,52.2*,-2.6,nt,nt
Cc1cc(C)cc(Cn2cc(CN3CC(N4CCCCC4)CS3(=O)=O)nn2)c1 (centres undefined),nt,0.3,3.3,nt,nt,nt
Cc1cc(-c2ccc(N3CCOCC3)cc2)nc2ccccc12,70.6*,-2.6,65.0*,-4.3,30.2,0.3
Cc1cccc(Nc2nc(N)nc(CN3CCC(C(N)=O)CC3)n2)c1C,-2.5,0.5,2.9,0.9,16.5,1
CN(C)c1ccc(N=Nc2ccc(C(=O)O)cc2)cc1,nt,0.4,50.6*,-4.2,nt,nt
CC(C)=CCc1cc2c(=O)c3c(O)c4c(cc3oc2c(O)c1O)OC(C)C4(C)C (centres undefined),nt,nt,nt,-5.8,nt,nt
S=C(c1ccc(-c2ccc(Cl)cc2)o1)N1CCCCC1,71.3*,-1.3,48.1,-4.8,48.6,0.3
CCCc1ccc(C(=O)N2CCN(c3ccccc3OCC)CC2)cc1,-4.2,22.7*,0.2,-3.0,-8.4,1
CC(=O)Nc1ccc(NC(=O)Oc2ccccc2)cc1,0.8,-1.6,10.0,0.0,23.6,1
CN(C)c1ccc(/C=N/NC(=O)c2ccccn2)cc1,nt,-0.6,65.9*,-2.8,27.8,nt
CCCCCC(=O)N1C[C@H](n2cc(COC(=O)c3ccccc3)nn2)[C@@H](O)C[C@@H]1c1ccc(Cl)cc1,nt,2.6,57.5*,nt,nt,nt
Cc1ccccc1C(=O)O/N=C(\N)Cc1cccs1,nt,0.4,92.1*,-2.1,nt,nt
O=C1c2ccccc2C(=O)N1CCCCN(C(=O)c1ccco1)c1ccc(Cl)cc1,-10.4,8.1,-4.1,3.0,25.9,1.1
COc1cc(NC(=O)NC2Cc3ccccc3C2)cc(OC)c1,nt,-0.2,-3.0,-1.9,nt,nt
O=C(CNC(=O)c1cccs1)c1ccc(F)cc1,51.9*,-1.2,40.9,-2.9,20.8,0.5
COc1ccc(NC(=O)COC(=O)C23CCC(=O)N2c2ccccc2S3)cc1 (centres undefined),-5.4,-0.7,7.0,-2.3,13.9,1.1
Cc1ccc(S(=O)(=O)C2C(=O)N(C)C3(C)CC2c2ccccc2O3)cc1 (centres undefined),-5.3,0.9,-5.9,-3.9,36.9,1.1
O=C(Nc1nc2cc3c(cc2s1)OCO3)c1ccc(N2C(=O)CCC2=O)cc1,nt,-0.5,2.9,-0.5,-3.4,nt
COc1ccc(-c2cn3cccnc3n2)cc1F,56.7*,-1.1,27.6,-2.0,36.9,0.4
Cc1cc(-c2ccc(C(C)C)c(S(=O)(=O)N3CCN(c4ccccn4)CC3)c2)on1,nt,0.1,30.5,-6.1,nt,nt
CCOC(=O)Cc1cc(=O)n2[nH]c(-c3ccc(C)cc3)cc2n1,53.7*,1.5,13.6,-1.0,24.4,0.5
Cc1ccccc1NC(=O)COC(=O)c1ccc(S(C)(=O)=O)c([N+](=O)[O-])c1,-4.0,-1.6,-7.5,-5.8,-2.5,1
Cc1ccnc(N(C(=O)Nc2ccccc2)C2=NCC(C)(C)S2)c1,nt,-0.1,1.4,-4.6,-2.9,nt
C=CCn1c(SCC(=O)NCCO)nc2sc(C)c(C)c2c1=O,-7.5,2.6,-2.2,13.4*,20.4,1.1
CC(C)(C)C(=O)CN1C2=NCCCN2c2ccccc21,nt,-0.3,3.0,1.4,nt,nt
COc1ccc(OC)c(S(=O)(=O)Nc2ccc(-c3ccc4nncn4n3)cc2)c1,nt,0.6,65.8*,-5.5,nt,nt
CCN(CC)Cc1ccccc1CNC(=O)c1cccc(S(=O)(=O)Nc2ccc3c(c2)OCO3)c1,nt,0.2,7.4,-5.0,nt,nt
COc1cc2c3nnc(-c4ccc(F)cc4)c-3cn(Cc3cccc(C)c3)c2cc1OC,-5.4,-3.2,59.2*,-6.3,15.7,1.1
